Experimental data as given in ChEMBL document CHEMBL4627393, “Discovery of Potent, Selective, and State-Dependent NaV1.7 Inhibitors with Robust Oral Efficacy in Pain Models: Structure-Activity Relationship and Optimization of Chroman and Indane Aryl Sulfonamides” (J Med Chem, 2020).

Tests used:
[1] = Lipophilicity, log D of the compound; format: physicochemical; settings: octanol/water
[2] = Metabolic stability in mouse liver microsomes assessed as metabolic rate at 1 uM preincubated for 5 mins followed by NADPH addition and measured up to 30 mins by LC/MS-MS analysis; format: ADME, Microsome; settings: 0.5 h
[3] = Metabolic stability in rat liver microsomes assessed as metabolic rate at 1 uM preincubated for 5 mins followed by NADPH addition and measured up to 30 mins by LC/MS-MS analysis; format: ADME, Microsome; settings: 0.5 h
[4] = Metabolic stability in human liver microsomes assessed as metabolic rate at 1 uM preincubated for 5 mins followed by NADPH addition and measured up to 30 mins by LC/MS-MS analysis; format: ADME, Microsome; settings: 0.5 h
[5] = Cmax in BALB/c mouse at 1 mg/kg, iv measured upto 24 hrs by LC/MS-MS analysis; format: ADME, organism-based; set-up: dose 1 mg/kg, route intravenous; settings: in vivo
[6] = AUClast in BALB/c mouse at 1 mg/kg, iv measured upto 24 hrs by LC/MS-MS analysis; format: ADME, organism-based; set-up: time < 24 hr, dose 1 mg/kg, route intravenous; settings: in vivo
[7] = Half life in BALB/c mouse at 1 mg/kg, iv measured upto 24 hrs by LC/MS-MS analysis; format: ADME, organism-based; settings: in vivo
[8] = Clearance in BALB/c mouse at 1 mg/kg, iv measured upto 24 hrs by LC/MS-MS analysis; format: ADME, organism-based; settings: in vivo
[9] = Volume of distribution at steady state in BALB/c mouse at 1 mg/kg, iv measured upto 24 hrs by LC/MS-MS analysis; format: ADME, organism-based; settings: in vivo, read-out: Vdss
Summary of the method: (§1)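 Pharmacokinetics were run with an IV dose of 1 mg/kg and a PO dose of 10 mg/kg. Parameters reported were AUClast, Cmax, CL, T1/2, Vss and %F.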

[10] = Cmax in BALB/c mouse at 10 mg/kg, po measured upto 24 hrs by LC/MS-MS analysis; format: ADME, organism-based; set-up: dose 10 mg/kg, route oral; settings: in vivo
[11] = AUClast in BALB/c mouse at 10 mg/kg, po measured upto 24 hrs by LC/MS-MS analysis; format: ADME, organism-based; set-up: dose 10 mg/kg, time < 24 hr, route oral; settings: in vivo
[12] = Oral bioavailability in BALB/c mouse at 10 mg/kg measured upto 24 hrs by LC/MS-MS analysis; format: ADME, organism-based; settings: in vivo; summary of the method: as §1
[13] = Cmax in Sprague-Dawley rat at 1 mg/kg, iv measured upto 24 hrs by LC/MS-MS analysis; format: ADME, organism-based; set-up: dose 1 mg/kg, route intravenous; settings: in vivo
[14] = Cmax in Beagle dog at 1 mg/kg, iv administered as infusion for 15 mins by LC/MS-MS analysis; format: ADME, organism-based, Canis lupus familiaris; set-up: dose 1 mg/kg, route intravenous; settings: in vivo
[15] = Metabolic stability in dog liver microsomes assessed as metabolic rate at 1 uM preincubated for 5 mins followed by NADPH addition and measured up to 30 mins by LC/MS-MS analysis; format: ADME, Canis lupus familiaris, Microsome; settings: 0.5 h
[16] = Metabolic stability in monkey liver microsomes assessed as metabolic rate at 1 uM preincubated for 5 mins followed by NADPH addition and measured up to 30 mins by LC/MS-MS analysis; format: ADME, Macaca mulatta, Microsome; settings: rhesus monkey, 0.5 h
[17] = Apparent permeability across apical to basolateral side in human Caco2 cells; format: ADME, cell-based; settings: Caco-2
[18] = Apparent permeability across basolateral to apical side in human Caco2 cells; format: ADME, cell-based; settings: Caco-2
[19] = AUClast in Sprague-Dawley rat at 1 mg/kg, iv measured upto 24 hrs by LC/MS-MS analysis; format: ADME, organism-based; set-up: dose 1 mg/kg, time < 24 hr, route intravenous; settings: in vivo
[20] = Half life in Sprague-Dawley rat at 1 mg/kg, iv measured upto 24 hrs by LC/MS-MS analysis; format: ADME, organism-based; settings: in vivo
[21] = Clearance in Sprague-Dawley rat at 1 mg/kg, iv measured upto 24 hrs by LC/MS-MS analysis; format: ADME, organism-based; settings: in vivo
[22] = Volume of distribution at steady state in Sprague-Dawley rat at 1 mg/kg, iv measured upto 24 hrs by LC/MS-MS analysis; format: ADME, organism-based; settings: in vivo, read-out: Vdss
[23] = Cmax in Sprague-Dawley rat at 10 mg/kg, po measured upto 24 hrs by LC/MS-MS analysis; format: ADME, organism-based; set-up: dose 10 mg/kg, route oral; settings: in vivo
[24] = AUClast in Sprague-Dawley rat at 10 mg/kg, po measured upto 24 hrs by LC/MS-MS analysis; format: ADME, organism-based; set-up: time < 24 hr, dose 10 mg/kg, route oral; settings: in vivo
[25] = Oral bioavailability in Sprague-Dawley rat at 10 mg/kg measured upto 24 hrs by LC/MS-MS analysis; format: ADME, organism-based; settings: in vivo; summary of the method: as §1
[26] = AUClast in Beagle dog at 1 mg/kg, iv administered as infusion for 15 mins by LC/MS-MS analysis; format: ADME, organism-based, Canis lupus familiaris; set-up: dose 1 mg/kg, time 0 - last, route intravenous; settings: in vivo
[27] = Half life in Beagle dog at 1 mg/kg, iv administered as infusion for 15 mins by LC/MS-MS analysis; format: ADME, organism-based, Canis lupus familiaris; settings: in vivo
[28] = Clearance in Beagle dog at 1 mg/kg, iv administered as infusion for 15 mins by LC/MS-MS analysis; format: ADME, organism-based, Canis lupus familiaris; settings: in vivo
[29] = Volume of distribution at steady state in Beagle dog at 1 mg/kg, iv administered as infusion for 15 mins by LC/MS-MS analysis; format: ADME, organism-based, Canis lupus familiaris; settings: in vivo, read-out: Vdss; summary of the method: as §1
[30] = Cmax in Beagle dog at 1 mg/kg, iv administered as infusion for 15 mins followed by compound washout and subsequent compound dosing at 5 mg/kg, po measured up to 24 hrs by LC/MS-MS analysis; format: ADME, organism-based, Canis lupus familiaris; settings: in vivo
[31] = AUClast in Beagle dog at 1 mg/kg, iv administered as infusion for 15 mins followed by compound washout and subsequent compound dosing at 5 mg/kg, po measured up to 24 hrs by LC/MS-MS analysis; format: ADME, organism-based, Canis lupus familiaris; settings: in vivo
[32] = Bioavailability in Beagle dog at 1 mg/kg, iv administered as infusion for 15 mins followed by compound washout and subsequent compound dosing at 5 mg/kg, po measured up to 24 hrs by LC/MS-MS analysis; format: ADME, organism-based, Canis lupus familiaris; settings: in vivo

Compound `O=S(=O)(Nc1ccncn1)c1ccc2c(c1)OCC[C@@H]2c1ccc(C(F)(F)F)cc1-c1ccc(F)cn1` has a logD [1] of 3.

`O=S(=O)(Nc1ncc(F)cn1)c1ccc2c(c1)OCC[C@@H]2c1ccc(C(F)(F)F)cc1N1CCOCC1` gave a logD [1] of 2.8.

In the case of `Cn1nccc1-c1cc(C(F)(F)F)ccc1[C@@H]1CCOc2cc(S(=O)(=O)Nc3nccs3)ccc21`, the logD [1] is reported as 2.2.

For `O=S(=O)(Nc1ccncn1)c1ccc2c(c1)OCC[C@@H]2c1ccc(C(F)(F)F)cc1-c1ccc(F)nc1`, the logD [1] was 2.3.

With `Cn1nccc1-c1cc(C(F)(F)F)ccc1[C@H]1CCOc2cc(S(=O)(=O)Nc3cccnn3)ccc21` the logD [1] was 2.2.

For `O=C1OCCN1c1cc(C(F)(F)F)ccc1[C@H]1CCOc2cc(S(=O)(=O)Nc3nccs3)ccc21`, the logD [1] was 2.1.

`O=S(=O)(Nc1ncc(F)cn1)c1ccc2c(c1)OCC[C@@H]2c1ccc(C(F)(F)F)cc1-c1ccc(F)cn1` gave a logD [1] of 3.

For `Cc1ccc(-c2cc(C(F)(F)F)ccc2[C@H]2CCOc3cc(S(=O)(=O)Nc4cccc(F)n4)ccc32)cn1`, the logD [1] was 3.7.

`Cc1ccc(-c2cc(C(F)(F)F)ccc2[C@H]2CCc3cc(S(=O)(=O)Nc4ncccn4)ccc32)cn1` showed a logD [1] of 2.8.

In the case of `Cn1nccc1-c1cc(C(F)(F)F)ccc1[C@H]1CCOc2cc(S(=O)(=O)Nc3cc(F)ccn3)ccc21`, the logD [1] is reported as 3.2.

`Cn1nccc1-c1cc(C(F)(F)F)ccc1[C@H]1CCOc2cc(S(=O)(=O)Nc3cccc(F)n3)ccc21` gave a logD [1] of 3.6.

For `O=S(=O)(Nc1ncccn1)c1ccc2c(c1)CC[C@@H]2c1ccc(C(F)(F)F)cc1-c1ccc(F)nc1`, the logD [1] was 3.2.

`O=S(=O)(Nc1nccs1)c1ccc2c(c1)OCC[C@@H]2c1ccc(C(F)(F)F)cc1-c1ccc(F)cc1` gave a logD [1] of 4.5.

Work on `Cn1nccc1-c1cc(C(F)(F)F)ccc1[C@H]1CCOc2cc(S(=O)(=O)Nc3ccncn3)ccc21` yielded a logD [1] of 1.8.

`O=S(=O)(Nc1nccs1)c1ccc2c(c1)OCC[C@@H]2c1ccc(C(F)(F)F)cc1-c1ccc(F)nc1` gave a logD [1] of 3.2, a Drug metabolism [2] of 0.04 nmol/min/mg and a Drug metabolism [3] of 0.05 nmol/min/mg. The Drug metabolism [4] was 0.03 nmol/min/mg, the Cmax [5] was 800 nM and the AUC(0-t) at 24 h [6] was 2 µM·h. The half-life [7] was 168 min, the clearance [8] was 14 mL/min/kg and the Vd [9] was 2.9 L/kg. The Cmax [10] was 4.2 µM, the AUC(0-t) at 24 h [11] was 19 µM·h and the bioavailability [12] was 95%.

In the case of `Cc1nc(-c2cc(C(F)(F)F)ccc2[C@H]2CCOc3cc(S(=O)(=O)Nc4ncc(F)cn4)ccc32)co1`, the logD [1] is reported as 2.8.

`O=S(=O)(Nc1nccs1)c1ccc2c(c1)OCC[C@@H]2c1ccc(C(F)(F)F)cc1-c1ccc(F)cn1` showed a logD [1] of 3.5.

`O=S(=O)(Nc1nccs1)c1ccc2c(c1)OCC[C@H]2c1ccc(C(F)(F)F)cc1-c1ccc(F)cc1` gave a logD [1] of 4.5.

With `O=S1(=O)CCN(c2cc(C(F)(F)F)ccc2[C@H]2CCOc3cc(S(=O)(=O)Nc4nccs4)ccc32)CC1` the logD [1] was 2.5.

`O=S(=O)(Nc1ncccn1)c1ccc2c(c1)OCC[C@@H]2c1ccc(C(F)(F)F)cc1-c1ccc(F)nc1` gave a Cmax [13] of 1700 nM, a Cmax [14] of 5.7 µM and a logD [1] of 2.8. The Drug metabolism [2] was 0 nmol/min/mg, the Drug metabolism [3] was 0 nmol/min/mg and the Drug metabolism [4] was 0 nmol/min/mg. It also gave a Cmax [5] of 2000 nM, an AUC(0-t) at 24 h [6] of 12 µM·h and a half-life [7] of 192 min. For the same compound, the clearance [8] was 2.6 mL/min/kg, the Vd [9] was 0.8 L/kg and the Cmax [10] was 17 µM. It also gave an AUC(0-t) at 24 h [11] of 171 µM·h, a bioavailability [12] of over 100% and a Drug metabolism [15] of 0.03 nmol/min/mg. For the same compound, the Drug metabolism [16] was 0.01 nmol/min/mg, the Papp [17] was 418 nm/s and the Papp [18] was 334 nm/s. It also gave an AUC(0-t) at 24 h [19] of 15 µM·h, a half-life [20] of 588 min and a clearance [21] of 2 mL/min/kg. It also gave a Vd [22] of 1.2 L/kg, a Cmax [23] of 6.6 µM and an AUC(0-t) at 24 h [24] of 111 µM·h. The bioavailability [25] was 74%, the AUC(0-t) at 0.25 h [26] was 70 µM·h and the half-life [27] was 1440 min. The clearance [28] was 0.3 mL/min/kg, the Vd [29] was 0.5 L/kg and the Cmax [30] was 14 µM. The AUC(0-t) [31] was 218 µM·h and the bioavailability [32] was 78%.

For `O=S(=O)(Nc1ncc(F)cn1)c1ccc2c(c1)OCC[C@@H]2c1ccc(C(F)(F)F)cc1-c1ccc(F)nc1`, the logD [1] was 2.9.
